Published values from different studies.
Compare with care: the assays were run in different laboratories.
CDK16 with cyclin Y: Cyclin-dependent kinase 16, with cyclin Y (CDK16, Homo sapiens, UniProt Q00536)
CDK16: Cyclin-dependent kinase 16 (CDK16, Homo sapiens, UniProt Q00536)

| SMILES | target | test | conditions | measurement | value |
| --- | --- | --- | --- | --- | --- |
| CS(=O)(=O)Nc1cccc(-c2csc(NC(=O)CSc3nc4nccnc4c(=O)n3CCc3ccccc3)n2)c1 | CDK16 with cyclin Y | enzyme activity, inhibitor | 10 µM | inhibition | -1% |
| Nc1ncnc2occ(-c3ccc(NC(=O)Nc4cc(C(F)(F)F)ccc4F)cc3)c12 | CDK16 | cell-free assay, inhibitor | 20 µM | remaining signal | 0.15% |
| CC(C)(C)c1nc2c(s1)c1nc(N)ncc1c1ccc(NS(=O)(=O)c3c(F)cccc3F)c(F)c12 | CDK16 with cyclin Y | enzyme activity, inhibitor, radiometric | 1 µM | remaining activity | 87% |
| CCCCNc1ncc2c(-c3ccc(F)cc3)nn(C[C@H]3CC[C@H](N)CC3)c2n1 | CDK16 | target engagement in cells, inhibitor, chemoproteomics | 20 mM | inhibition | 38.5% |
| CCCOc1ccc([C@H]2[C@H](C(=O)O)[C@@H](c3ccc4c(c3)OCO4)CN2CC(=O)Nc2c(CC)cccc2CC)cc1 | CDK16 | cell-free assay, competition with immobilised ligand | 1 µM | remaining binding | 77% |
| Cn1c2c(c3ccc(Cl)c(Cl)c31)C(C#N)C1(CCN(C(=O)OC(C)(C)C)CC1)NC2=O (racemic) | CDK16 | thermal stability, DSF | 10 µM | ΔTm | 0 °C |
| CO[C@@H](C)c1c(Nc2ccc([C@@H](N(C)C(=O)C3CCS(=O)(=O)CC3)C(F)(F)F)cc2)cnc2cc(Cl)nn12 | CDK16 | cell-free assay, competition with immobilised ligand | 1 µM | remaining binding | 72% |
| Cn1c2c(c3ccc(Cl)c(Cl)c31)C(C#N)C1(CCCCC1)NC2=O (racemic) | CDK16 | thermal stability, DSF | 10 µM | ΔTm | 0.6 °C |
| CNC(=O)Nc1ccc2c(c1)CC[C@@]21OC(=O)N(CC(=O)N(Cc2ccc(F)cc2)[C@@H](C)C(F)(F)F)C1=O | CDK16 | cell-free assay, competition with immobilised ligand | 1 µM | remaining binding | 75% |
| N#CC1c2c([nH]c3c(Cl)c(Cl)ccc23)C(=O)NC12CCCCC2 (racemic) | CDK16 | thermal stability, DSF | 10 µM | ΔTm | 0.9 °C |
| O=C(O)c1cc(-c2ccc(C3CCNCC3)cc2)c2ccc(-c3ccc(C(F)(F)F)cc3)cc2c1 | CDK16 | cell-free assay, competition with immobilised ligand | 1 µM | remaining binding | 100% |
| COc1cccc2c(NCc3ccccc3)nc(-n3c(N)nc4ccccc43)nc12 | CDK16 | target engagement in cells, inhibitor, chemoproteomics | 20 mM | inhibition | -2.7% |
